Only some compounds are listed: those with a hit (about 9.2% of all), similar ones and a draw of the others.
ERa SRC1 inh – blocks coactivator binding to human estrogen receptor alpha; P03372; TR-FRET ER-alpha LBD / SRC-1 peptide, estradiol-bound; inhibition, % at 25.6 µM; hit rate 1.7% among 86,000; AID 629; in the data active = inhibition above about 50%;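 note: 0% = receptor plus peptide control and 100% = peptide only without receptor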
Target sequence (P03372 whole entry, looked up, the tested form may be a part): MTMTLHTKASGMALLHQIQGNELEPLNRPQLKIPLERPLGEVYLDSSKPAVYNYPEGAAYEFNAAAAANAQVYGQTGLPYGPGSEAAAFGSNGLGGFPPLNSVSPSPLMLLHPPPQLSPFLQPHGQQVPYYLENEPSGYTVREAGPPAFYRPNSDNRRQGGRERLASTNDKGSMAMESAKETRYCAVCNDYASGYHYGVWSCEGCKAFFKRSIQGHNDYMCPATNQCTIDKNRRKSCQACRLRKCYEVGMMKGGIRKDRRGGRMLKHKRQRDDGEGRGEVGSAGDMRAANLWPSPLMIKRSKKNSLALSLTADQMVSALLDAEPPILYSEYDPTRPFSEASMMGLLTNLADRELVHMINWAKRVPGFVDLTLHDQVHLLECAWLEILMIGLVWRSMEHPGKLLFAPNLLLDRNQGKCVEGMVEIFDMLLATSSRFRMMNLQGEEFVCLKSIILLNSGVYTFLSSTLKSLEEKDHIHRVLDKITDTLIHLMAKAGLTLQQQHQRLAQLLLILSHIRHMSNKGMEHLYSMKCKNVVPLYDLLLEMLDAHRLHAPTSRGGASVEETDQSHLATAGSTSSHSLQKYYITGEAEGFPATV
Lung fibro prol – blocks proliferation of human lung fibroblasts. LL 47 human lung fibroblast viability, ATP luminescence; hits give low values. viability, % at 10 µM. hit rate 1.1% among 85,000;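 active = viability at or below 50% in the single dose screen; inactive = viability above 50%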;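 note: compound exposure lasted 72 h before the ATP readout; 100% = median luminescence of untreated cell-only wells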
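Material: human LL 47 lung fibroblast cells; quantity: 1,150 cells/well; medium: IMEM plus 15% FBS; doses: 0.1% DMSO in all compound wells; timing: overnight attachment after seeding, then 72 h compound exposure at 37 °C; detection: CellTiter-Glo luminescence; measure: % viability of median cell-only signal; controls: cell-only wells, no compound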
H69AR growth 86K – blocks growth of human H69AR lung tumor cells; H69AR lung tumor viability, ATP luminescence, 72 h; hits give low values; viability, % at 10 µM; hit rate 6% among 85,000; AID 598;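 active = viability at or below 40%; inactive = viability above 40%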;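 note: multidrug resistant small cell line overexpressing MRP-1 efflux transporter; 100% = mean luminescence of untreated control wells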
ERb SRC1 inh – ER-beta (human) coactivator binding inhibition; Q92731; hit rate 1.3% among 86,000; TR-FRET ER-beta LBD / SRC1-Cy5 peptide binding; receptor agonist-loaded with 1 µM estradiol; inhibition, % at 25.6 µM;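 active = compounds whose percent inhibition of the receptor-coactivator binding signal exceeds about 50% in the single-dose screen, limit read from the data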;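 note: 0% = receptor plus peptide wells without compound and 100% = peptide-only wells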
ERa SRC1 pot – ER-alpha (human) coactivator binding potentiation | P03372 | TR-FRET ERalpha-LBD/SRC-Cy5 coactivator binding, 2 h; 100 = basal binding, no effect | coactivator binding (% of control), % at 25.6 µM | hit rate 1.3% among 86,000 | AID 639; in the data active = activity above about 200%;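 note: binding measured in presence of low estradiol as agonist stimulus; 0% = peptide alone without receptor and 100% = receptor with peptide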
HUVEC inhibit – human endothelial cell proliferation inhibition; HUVEC proliferation, CellTiter-Glo luminescence, 72 h; hits give low values; viability, % at 10 µM (by protocol); hit rate 1.1% among 86,000;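 active = viability at or below 30%; inactive = viability above 30%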;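 note: 100% = median luminescence of DMSO-only cell control wells on each plate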
* marks the source's active call; other numbers are inactive results; . = not tested or not shown; [ ] = dose if it differs, or a comment.

SMILES | ERa SRC1 inh | Lung fibro prol | H69AR growth 86K | ERb SRC1 inh | ERa SRC1 pot | HUVEC inhibit
CC(O)CN=c1cc(-c2ccccc2)oc2ccc(Cl)cc12 (configuration not stated) | 8 | 69 | 29* | -6 | 90 | 78
CN1CCN(c2ccccc2NC(=O)COc2ccccc2)CC1 | -7 | 93 | 68 | -6 | 115 | 88
Cc1cc2c(N=O)c(NO)ccc2[nH]1 | 15 | 1.9* | . | 17 | 114 | 60
CCCOP(=O)(OCCC)c1c([N+](=O)[O-])cc(C(F)(F)F)cc1[N+](=O)[O-] | 1 | 19* | 39* | 2 | 100 | 12*
COc1ccc(Oc2nc3c(c(=O)n(C)c(=O)n3C)n2Cc2ccccc2)cc1 | 2 | 93 | 83 | 1 | 208*[fluorescence artefact?] | 77
Cc1noc(C)c1C(=O)Nc1ccc(F)cc1F | 0 | 101 | 96 | 0 | 113 | 99
CC(=O)c1cccc(NS(=O)(=O)N2CCCCC2)c1 | 17 | 99 | 90 | 11 | 86 | 104
CCCCN(CCCC)c1nc(OC)nc(-n2nnc(C(C)=O)c2C)n1 | 3 | 99 | 37* | 3 | 91 | 80
CCCNCc1cc(OC)c(OCCC)cc1Cl | -5 | 87 | 88 | -13 | 120 | 83
O=C(NCCCN1CCCCCC1)C1CC(=O)N(CCc2ccccc2)C1 (configuration not stated) | 3 | 95 | 93 | 22 | 966*[fluorescence artefact?] | 96
O=C(CSc1nnc(CNC(=O)c2cccs2)o1)Nc1cccc(C(F)(F)F)c1 | -2 | 92 | 91 | -3 | 108 | 88
On1onc2c3cc(-c4ccccc4)nc3ccc21 | 7 | 23* | 6.0* | 6 | 75 | 40
Cc1cccc(C)c1NC1=NC(=S)N(c2ccccc2)C12CCOC(C)(C)C2 (configuration not stated) | -8 | 87 | 34* | 3 | 110 | 90
COc1cc(C)c(CNc2ccc(OC)c(OC)c2)cc1C | 1 | . | 36* | 11 | 105 | 86
O=S(=O)(NC1CCCCC1)c1ccc(Cl)s1 | -3 | 96 | 96 | -1 | 118 | 102
CCOc1ccc(OCCCCNCCN)cc1 | 0 | 104 | 93 | 0 | 109 | 98
Cc1ccc(N(CC(=O)N2CCc3ccccc32)S(=O)(=O)c2cccs2)cc1 | -3 | 80 | 86 | -3 | 110 | 89
CC1(C)CC(=O)C(C=NCCCn2ccnc2)=C(O)C1 | -4 | 105 | 100 | -2 | 106 | 96
COc1ccc(-c2noc(CSc3nc4ccccc4c(=O)n3-c3ccccc3)n2)cc1 | 16 | 86 | 29* | 19 | 120 | 83
OCCN1CCN(Cc2cc(Cl)c3cccnc3c2O)CC1 | -2 | 54 | 37* | 4 | 111 | 81
COc1cc(C(=O)Nc2nc(N)n(-c3ccccc3)n2)cc(OC)c1OC | 1 | 109 | 86 | -8 | 126 | 94
COc1cc2c(C(=O)N3CCN(c4cccc(Cl)c4)CC3)cn(CC(C)C)c(=O)c2cc1OC | 8 | . | . | 4 | 124 | .
Clc1ccsc1-c1csc(-c2cccnc2)n1 | 2 | 75 | 17* | -7 | 115 | 38
Cc1nn(C)c(C)c1NC(=O)CSc1nc(Cc2ccccc2)nc2c1cnn2-c1ccccc1 | 82*[fluorescence artefact?] | 87 | 5.3* | 56*[fluorescence artefact?] | 141 | 87
Cc1ccc(C(=O)CC2(O)C(=O)N(Cc3ccc4c(c3)OCO4)c3ccccc32)cc1 (configuration not stated) | 5 | 99 | 44 | -9 | 100 | 97
Cn1c(=O)oc2cc(S(=O)(=O)Nc3ccc4c(c3)OCO4)ccc21 | 57*[fluorescence artefact?] | 85 | 97 | 45 | 51 | 76
NC(=O)c1sc2nc3c(c(-c4ccc(Cl)cc4)c2c1N)CCCC3 | 11 | 90 | 50 | 21 | 252*[fluorescence artefact?] | 85
CCNC(=O)NC(=O)COc1ccccc1C#N | -25 | 96 | 99 | -24 | 332*[fluorescence artefact?] | 96
COc1ccccc1S(=O)(=O)Cc1ccc(C(=O)NC(C)c2ccc3c(c2)OCCO3)o1 (configuration not stated) | 0 | 96 | 100 | 10 | 110 | 85
